Screening results deposited in PubChem by The Scripps Research Institute Molecular Screening Center.
HGIII-sPLA2 inh: human group III sPLA2 inhibitors, primary screen, biochemical, QFRET, BODIPY PC-A2 liposome substrate | 370,000 compounds, 0.56% hits | inhibition, % at 12.2 µM | QFRET BODIPY PC-A2 liposome hydrolysis, fluorescence;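 active means inhibition above mean plus 3 SD of compounds lying within the high and low control bounds, cut at about 19% in these data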
PLCb3 inh: human PLC-beta3 inhibitors, primary screen, biochemical, fluorescence; 1-phosphatidylinositol 4,5-bisphosphate phosphodiesterase beta-3 (Homo sapiens), Q01970; Purified PLC-beta3, fluorogenic substrate; inhibition, % at 12.2 µM; 370,000 compounds, 0.18% hits; in the data active means inhibition above about 11%
Target sequence (Q01970 whole entry, looked up): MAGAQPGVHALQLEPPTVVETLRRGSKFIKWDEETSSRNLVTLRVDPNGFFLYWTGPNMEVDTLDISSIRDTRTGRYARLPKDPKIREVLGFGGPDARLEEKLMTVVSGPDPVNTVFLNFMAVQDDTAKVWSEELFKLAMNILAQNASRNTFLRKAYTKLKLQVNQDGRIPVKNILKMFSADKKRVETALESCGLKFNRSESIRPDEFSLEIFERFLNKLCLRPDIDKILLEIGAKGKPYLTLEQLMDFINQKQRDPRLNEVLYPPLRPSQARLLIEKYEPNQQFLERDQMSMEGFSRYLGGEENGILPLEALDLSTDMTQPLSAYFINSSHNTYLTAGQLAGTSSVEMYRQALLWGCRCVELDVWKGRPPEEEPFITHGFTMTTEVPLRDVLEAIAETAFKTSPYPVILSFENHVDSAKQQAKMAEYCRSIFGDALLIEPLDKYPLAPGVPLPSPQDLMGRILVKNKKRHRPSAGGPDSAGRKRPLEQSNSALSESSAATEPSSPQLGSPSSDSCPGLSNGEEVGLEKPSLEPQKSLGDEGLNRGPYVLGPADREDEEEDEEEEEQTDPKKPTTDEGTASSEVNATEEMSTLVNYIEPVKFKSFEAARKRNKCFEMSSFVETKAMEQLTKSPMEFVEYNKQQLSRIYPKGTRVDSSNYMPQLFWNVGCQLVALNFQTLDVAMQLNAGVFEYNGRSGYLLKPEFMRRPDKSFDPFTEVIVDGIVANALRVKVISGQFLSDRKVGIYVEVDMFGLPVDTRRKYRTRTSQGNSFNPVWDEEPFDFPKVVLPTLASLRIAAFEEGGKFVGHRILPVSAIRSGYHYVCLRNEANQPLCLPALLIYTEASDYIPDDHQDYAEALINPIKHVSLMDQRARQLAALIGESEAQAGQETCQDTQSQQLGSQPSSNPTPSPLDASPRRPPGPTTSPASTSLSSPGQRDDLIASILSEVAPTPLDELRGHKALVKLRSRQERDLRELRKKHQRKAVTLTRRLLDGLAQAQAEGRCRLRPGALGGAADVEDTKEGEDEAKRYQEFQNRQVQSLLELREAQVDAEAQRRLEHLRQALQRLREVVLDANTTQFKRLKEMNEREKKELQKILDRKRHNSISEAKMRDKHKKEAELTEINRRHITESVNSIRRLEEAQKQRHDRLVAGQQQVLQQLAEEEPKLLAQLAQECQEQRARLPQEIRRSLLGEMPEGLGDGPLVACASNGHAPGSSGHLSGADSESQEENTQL
ASAP1 GAP inh: inhibitors of human ASAP1 ArfGAP activity, primary screen, biochemical, fluorescence polarization | Arf-GAP with SH3 domain, ANK repeat and PH domain-containing protein 1 (Homo sapiens), … | ASAP1-stimulated ARF1 GTP hydrolysis, GDP FP detection | inhibition, % at 16.5 µM | 360,000 compounds, 0.19% hits | AID 624377, 2012; in the data active means inhibition above about 25%
ARFGAP1 inh: inhibitors of rat ARFGAP1 GAP activity, primary screen, biochemical, fluorescence polarization, GDP tracer. ADP-ribosylation factor GTPase-activating protein 1 (Rattus norvegicus), Q62848. Arfgap1-stimulated ARF1 GTP hydrolysis, GDP FP detection. inhibition, % at 16.5 µM. 360,000 compounds, 0.26% hits;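 active means inhibition above a per-plate limit, mean inhibition of low control wells plus 3 SD, cut at about 25% in these data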
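Material: truncated rat Arfgap1 GAP domain; Incubation: compound-enzyme preincubation 20 min, reaction 120 min, detection 60 min, 25 °C; Read-out: percent inhibition of Arfgap1-stimulated GTP hydrolysis; Technique: FP, GDP Alexa 633 tracer displaced from anti-GDP antibody, 620/688 nm; Controls: No-Arfgap1 wells (100%) versus DMSO full-reaction wells (0%); Replication: single well per compound.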
PLCg1 inh: PLC-gamma1 enzyme inhibitors, primary screen, biochemical, fluorescence, purified enzyme; 370,000 compounds, 0.84% hits; inhibition, % at 12.2 µM; fluorogenic substrate; AID 720700, 2013; 1-phosphatidylinositol 4,5-bisphosphate phosphodiesterase gamma-1 (Homo sapiens), P19174; in the data active means inhibition above about 9.5%
sPLA2 confirm: human group III sPLA2 inhibitors, confirmation, biochemical, QFRET, triplicate; shares compounds with HGIII-sPLA2 inh; recombinant hGIII-sPLA2, BODIPY PC-A2 QFRET fluorescence; inhibition, % at 12.2 µM; 2,000 compounds, 34% hits; AID 743280, 2014;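 active means mean inhibition across triplicates above the hit cutoff set in the earlier primary screen, cut at about 19% in these data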
535nm interf: 535nm fluorescence optical interference, confirmation, artefact control for HGIII-sPLA2 inhibitor project, biochemical, QFRET. 2,000 compounds, 8.5% hits. inhibition, % at 12.2 µM. shares compounds with HGIII-sPLA2 inh. AID 743282, 2014. BODIPY FL product fluorescence interference;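 active means average inhibition above the solvent-only control mean plus 3 SD, cut at about 6% in these data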
535nm interf DR: 535nm fluorescence optical interference, dose response, artefact control for HGIII-sPLA2 inhibitor project, biochemical, QFRET; AID 743455, 2014; shares compounds with HGIII-sPLA2 inh; BODIPY FL product fluorescence interference, cell-free; IC50, µM; 240 tested, under 10 active;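 active means IC50 at or below 10 µM; inactive means IC50 above 10 µM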
Large screens that a line does not name were inactive (follow-up assays come after a bar, where shown). The list is not random: actives were taken first. Their share in the collection is about 1.9%.

CCCCCCCCNC(=O)C1CSCCS(=O)(=O)N1Cc1ccc(OC)cc1 (stereo not given)	none (no result: ASAP1 GAP inh, ARFGAP1 inh)
Oc1c(C(Nc2nccs2)c2ccc(C(F)(F)F)cc2)ccc2cccnc12 (stereo not given)	HGIII-sPLA2 inh 40.3 | sPLA2 confirm 22.8 | 535nm interf inactive
CCCC(C)(C)NC(=O)CCCCC(=O)NC(C)(C)CCC	none
CCCCn1c(-c2csc3c2CCC(C)C3)n[nH]c1=S (stereo not given)	none
CCOC(=O)[C@]12CCCC=C1N(Cc1ccc(OC)cc1)C(=O)[C@@H]2CC(=O)NCc1cccc2ccccc12	none (no result: ASAP1 GAP inh, ARFGAP1 inh)
O=C(/C=C(\Nc1cccc(F)c1)c1ccccc1)c1ccccc1	none
O=C(CCCCCN1C(=O)C2C3C=CC(C3)C2C1=O)Nc1ccc2ncccc2c1 (stereo not given)	none (no result: ASAP1 GAP inh, ARFGAP1 inh)
COc1ccc(CN2C[C@@H](CO)O[C@@H](n3cnc4c(N5CCOCC5)ncnc43)C2)cc1	HGIII-sPLA2 inh 20 | sPLA2 confirm inactive | 535nm interf inactive
CC(=O)NN1C(=O)/C(=C2/Sc3ccc(Cl)cc3N2C)SC1=S	HGIII-sPLA2 inh 20.0 | sPLA2 confirm inactive | 535nm interf inactive
COc1ccc(C=C(C#N)C(=O)c2ccccc2)cc1	none
COc1ccc(S[C@]2(C(=O)N3CCOCC3)CC(=O)N(c3ccccc3)[C@@H]2c2ccc(OC)cc2)cc1	none (no result: ASAP1 GAP inh, ARFGAP1 inh)
Cc1cc(C)c2nc(NNC(=O)c3ccc(S(=O)(=O)N4CCc5ccccc5C4)cc3)sc2c1	HGIII-sPLA2 inh 50 | sPLA2 confirm 36 | 535nm interf inactive
CC(=O)NS(=O)(=O)c1ccc(N=NN2CCCCCC2)cc1	none
C=CCN(CC#Cc1ccccc1)Cc1ccc(OC)cc1	none (no result: ASAP1 GAP inh, ARFGAP1 inh)
COc1cc(CNn2c(C)n[nH]c2=S)cc(Cl)c1OCC(=O)NC(C)(C)C	HGIII-sPLA2 inh 29 | sPLA2 confirm 25 | 535nm interf inactive
C=CCc1cc(Cl)ccc1OCCCNC(C)C	HGIII-sPLA2 inh 23 | sPLA2 confirm inactive | 535nm interf inactive
CC(N)c1csc(Nc2ccc(C(=O)c3ccccc3)cc2)n1 (stereo not given)	HGIII-sPLA2 inh 19.6 | sPLA2 confirm inactive | 535nm interf inactive
CCCC[n+]1c2ccccc2cc2ccccc21	HGIII-sPLA2 inh 39.8 | sPLA2 confirm 52.2 | 535nm interf inactive | 535nm interf DR inactive
CSc1n[nH]c(=O)n1-c1cccc(Cl)c1	HGIII-sPLA2 inh 20 | sPLA2 confirm inactive | 535nm interf inactive
CCCCC(=O)Nc1ccc(C(=O)NNC(=S)NC(=O)c2cccs2)cc1	HGIII-sPLA2 inh 24 | sPLA2 confirm 28 | 535nm interf inactive | 535nm interf DR inactive
CSc1ccc(CNc2ccc(C)cc2)cc1	HGIII-sPLA2 inh 22 | sPLA2 confirm inactive | 535nm interf inactive
Cc1ccc(-c2sc(C(=O)NN)c(C)c2C#N)cc1	HGIII-sPLA2 inh 24.2 | sPLA2 confirm inactive | 535nm interf inactive
O=C(N/N=C/c1ccc(Cl)cc1)c1n[nH]c2c1CCCC2	HGIII-sPLA2 inh 21.3 | sPLA2 confirm inactive | 535nm interf inactive
c1ccc(-c2nnc(SCC3CCCO3)nc2-c2ccccc2)cc1 (stereo not given)	none
CC(=O)Nc1cccc(C(C)C2=CCCCC2)c1 (stereo not given)	none (no result: ASAP1 GAP inh, ARFGAP1 inh)
COc1ccc(NC(=S)NNC(=O)c2nnn(-c3ccccc3)c2C)cc1	HGIII-sPLA2 inh 35 | sPLA2 confirm 42 | 535nm interf inactive | 535nm interf DR inactive
C=CCN1[C@H](CC(C)C)COc2cc(N3CCSCC3)ccc2S1(=O)=O	none (no result: ASAP1 GAP inh, ARFGAP1 inh)
NC(=O)C1(N2CCCCC2)CCN(S(=O)(=O)c2ccccc2)CC1	none
COC(=O)[C@H](C(C)C)N1CCc2nnn(Cc3ccc(C)cc3)c2-c2cc(F)ccc2S1(=O)=O	none (no result: ASAP1 GAP inh, ARFGAP1 inh)
COC(=O)[C@H](CC(C)C)N1Cc2nnn(Cc3ccc(C)cc3)c2-c2cc(F)ccc2S1(=O)=O	none (no result: ASAP1 GAP inh, ARFGAP1 inh)
OC[C@@H]1CN(Cc2ccncc2)C[C@H](n2cnc3c(NC4CCCC4)ncnc32)O1	HGIII-sPLA2 inh 21 | sPLA2 confirm inactive | 535nm interf inactive
CC(C)CNC(=O)CN(C)S(=O)(=O)c1ccc(F)cc1	HGIII-sPLA2 inh 22.2 | sPLA2 confirm inactive | 535nm interf inactive
CCOC(=O)/C(=N/Nc1ccc(C)cc1)S(=O)(=O)c1ccc(Cl)cc1	none
O=C(NC1CCCCN(Cc2cccc(C(F)(F)F)c2)C1=O)c1ccc(F)cc1 (stereo not given)	none (no result: ASAP1 GAP inh, ARFGAP1 inh)
O=C(c1cccc(F)c1F)N1CCCC(c2nc(-c3cccs3)no2)C1 (stereo not given)	none (no result: ASAP1 GAP inh, ARFGAP1 inh)
COC(=O)c1ccc(CCc2cc(O)c(Br)cc2O)cc1	HGIII-sPLA2 inh 30 | sPLA2 confirm inactive | 535nm interf inactive
CCOC(=O)[C@]12CCCCC/C=C\1N(Cc1ccc(OC)cc1)C(=O)[C@H]2CC(=O)NCCCCc1ccccc1	none (no result: ASAP1 GAP inh, ARFGAP1 inh)
Cc1ccc2ccccc2[n+]1CCCS(=O)(=O)[O-]	none
C=CCNC(=O)CNS(=O)(=O)c1ccc(F)cc1	HGIII-sPLA2 inh 20 | sPLA2 confirm inactive | 535nm interf inactive
COc1ccc(CCC(=O)NNC(=S)Nc2cccc(C(C)=O)c2)cc1	HGIII-sPLA2 inh 20.2 | sPLA2 confirm 27.8 | 535nm interf inactive | 535nm interf DR inactive
Cc1ccc(/C=N/NC(=O)CSc2nc3ccccc3c(=O)n2-c2ccccc2C)s1	none
CC(C)[C@H](NC(=O)CC1CCCC1)C(=O)N1CCC[C@H]1C(=O)NCc1ccccc1	none
Oc1ccccc1/C=N/NC(=S)NC1CC2CCC1C2 (stereo not given)	HGIII-sPLA2 inh 28 | sPLA2 confirm inactive | 535nm interf 7.3
CN(CCOC(=O)c1cccs1)C1CN(Cc2cn(Cc3ccccc3Cl)nn2)S(=O)(=O)C1 (stereo not given)	none (no result: ASAP1 GAP inh, ARFGAP1 inh)
